ZTA counter – blocks Epstein-Barr virus ZTA, an EBNA-1 counter-screen | P03206 | ZTA-DNA binding, fluorescence polarization | inhibition, % at 11 µM | 320,000 tested, 0.15% active | AID 2234; in the data active = inhibition above about 33%
Target sequence (P03206 whole entry, looked up): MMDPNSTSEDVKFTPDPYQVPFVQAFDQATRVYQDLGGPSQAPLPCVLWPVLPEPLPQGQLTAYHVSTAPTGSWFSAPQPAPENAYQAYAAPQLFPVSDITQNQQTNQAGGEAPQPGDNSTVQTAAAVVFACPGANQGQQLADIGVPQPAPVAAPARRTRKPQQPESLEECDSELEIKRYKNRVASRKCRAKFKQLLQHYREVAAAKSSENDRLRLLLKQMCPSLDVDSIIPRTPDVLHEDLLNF
EBNA-1 inhibitor – EBNA-1 DNA-binding inhibitors, primary screen, biochemical, fluorescence polarization. inhibition, % at 14.8 µM. 300,000 tested, 0.34% active; in the data active = inhibition above about 28%
FID counter – compounds displacing fluorescent DNA intercalator, primary screen, artefact control for HCV NS3 helicase inhibitor project, biochemical, FID fluorescence; 290,000 tested, 0.17% active; inhibition, % at 7.9 µM; DNA fluorescent intercalator displacement; in the data active = inhibition above about 37%;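 note: 0% = vehicle and 100% = reference compound; higher means more ethidium bromide displaced from hairpin DNA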
NS3 helicase inh – inhibitors of HCV NS3 helicase, primary screen, biochemical, Cy5 molecular beacon fluorescence; 290,000 tested, 0.56% active; Hepatitis C virus NS3 helicase; NS3 helicase DNA unwinding; inhibition, % at 10.9 µM;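 active = inhibition above the mean of all tested compounds plus 3 SD, set per campaign, cut at about 35% in these data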;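 note: 0% = DMSO wells and 100% = thioflavine S control wells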
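Control set: DMSO versus 110 µM thioflavine S; Material: NS3 helicase fragment of HCV; Measured by: Cy5 fluorescence at 0 and 60 min, beacon hairpin quenching; Read-out basis: percent inhibition from t60/t0 fluorescence ratio; Times: reaction time 60 min, 25 °C; Repeats: single replicate; Compound dosing: single dose, 10.9 µM nominal final, DMSO 0.8% final.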
FGF22 binding – binders of human FGF22 protein, primary screen, FGF22 synaptogenesis inhibitor project, biophysical, thermal shift, single point; Fibroblast growth factor 22 (Homo sapiens), Q9HCT0; recombinant FGF22 thermal shift, SYPRO orange fluorescence; percent of sucrose octasulfate shift, DMSO zero; activity (Tm shift, normalised), % at 9.99 µM; 340,000 tested, 1.5% active; AID 651658, 2012;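 active = mean Tm shift, scaled 0 neutral to 100 positive control, at about 1.3% or above, every replicate too, limit read from the data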
Target sequence (Q9HCT0 whole entry, looked up): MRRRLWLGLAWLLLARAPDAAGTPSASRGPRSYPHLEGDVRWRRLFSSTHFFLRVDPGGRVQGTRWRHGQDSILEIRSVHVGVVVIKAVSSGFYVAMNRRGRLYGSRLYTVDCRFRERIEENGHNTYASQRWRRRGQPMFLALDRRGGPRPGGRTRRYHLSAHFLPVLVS
NR3A LBD binder – binders of NR3A ligand-binding domain, primary screen, biophysical, differential scanning fluorimetry, uHTS; 340,000 tested, 2.5% active; Tm shift relative to glycine control, % at 25 µM; NR3A LBD differential scanning fluorimetry, Tm shift; 0% = protein alone, 100% = glycine-bound protein; Glutamate receptor ionotropic, NMDA 3A (GRIN3A) ligand-binding domain;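 active = melting temperature shift of at least 10% of the positive control shift, at one fixed dose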
Starred values were filed as active, the others as inactive; . = no result shown. Hits are enriched below; roughly 3.6% of the tested compounds scored in any of these assays.

SMILES	ZTA counter	EBNA-1 inhibitor	FID counter	NS3 helicase inh	FGF22 binding	NR3A LBD binder
CC=Cc1ccc2n(c1=O)C[C@@H]1[C@@H](CO)[C@H](C(=O)OC)[C@H]2N1S(=O)(=O)c1ccccc1C (mixture of isomers)	.	.	.	.	-0.2	.
O=C(Cc1ccccc1)N1CCCCN2[C@H](CO)[C@@H](c3ccc(-c4ccccc4)cc3)[C@@H]2C1	.	.	.	.	-0.1	.
CSc1ncc(CN2CCCC(C(=O)c3ccccc3SC)C2)cn1 (centres undefined)	-8.1	-1.2	-9.8	2.3	0.0	-2.4
CCOC(=O)C(C)Oc1cc(C)cc2oc(=O)c3c(c12)CCCC3 (centres undefined)	1.1	-3.0	-13.8	2.2	.	15.3*
CCOC(=O)[C@]12Cc3cc(OC)ccc3[C@H]1N(Cc1ccccc1)C(=O)c1ccccc12	.	.	.	.	-0.3	-3.6
O=c1[nH]c(=O)n(-c2ccccc2Cl)c(O)c1C=NCCN1CCCCC1	-1.2	1.1	7.6	-5.9	.	401.4*
CC1([N+](=O)[O-])COP(=O)(Nc2cccc(Cl)c2)OC1 (centres undefined)	.	.	.	.	-0.2	-0.2
CCC1([N+](=O)[O-])COP(=O)(NCc2cccnc2)OC1 (centres undefined)	.	.	.	.	0.1	12.6*
O=C(Cc1ccccc1)N1CCCCN2[C@H](C1)[C@H](c1ccc(C#Cc3ccccc3)cc1)[C@@H]2CO	.	.	.	.	-0.4	.
COc1cc2c(cc1OC)-c1c(OC)c(OC)cc3c1C(C2)N(C)CC3 (centres undefined)	7.7	8.7	23.9	8.2	-0.4	-2.4
COc1ccc(Cn2c(O)c(C=NCCN3CCOCC3)c(=O)[nH]c2=O)cc1	1.9	-1.1	-5.8	10.9	.	-1.9
O=C(Nc1nccs1)C(Cl)(Cl)Cl	-19.4	-6.8	1.1	2.2	0.6	0.6
Cc1cc(C)cc(N2C(=O)NC(=O)/C(=C\c3cccn3-c3ccccc3)C2=O)c1	-1.1	8.1	-29.8	23.6	.	23.9*
CC(C)CC#Cc1ccc([C@@H]2[C@H](CO)N3CCCCN(C(=O)Cc4ccccn4)C[C@@H]23)cc1	.	.	.	.	-0.6	.
CCOC(=O)[C@]12Cc3cc(OC)ccc3[C@H]1N(Cc1ccccc1)C(=O)c1cc(F)c(F)cc12	.	.	.	.	0.1	12.9*
O=C(Cc1cccnc1)N1CCCCN2[C@H](C1)[C@@H](c1ccc(C#CC3CC3)cc1)[C@@H]2CO	.	.	.	.	-0.4	.
O=P(O)(O)CN1CCNCCN(CP(=O)(O)O)CCNCC1	.	.	.	.	43.0*	-2.8
O=C(Nc1ccc(Cl)cc1)Nc1nccs1	5.2	5.8	0.7	2.0	.	28.2*
COc1ccc(N2C(=O)/C(=C/C=C/c3ccccc3[N+](=O)[O-])C(=O)NC2=S)cc1	.	.	-32.2	15.6	-0.1	100.3*
O=C(O)[C@@H]1[C@@H](CO)[C@@H]2Cn3c(ccc(-c4ccccc4)c3=O)[C@H]1N2CC1CCCCC1	.	.	.	.	0.0	.
O=C(O)c1cccc2c1NC(C(=O)O)C1CC(Sc3ccccc3[N+](=O)[O-])C(Cl)C21 (centres undefined)	109.5*	35.4*	-1.2	34.7	.	-15.4
CC(C)CC#Cc1ccc([C@H]2[C@@H](CO)N3CCCCN(C(=O)Cc4ccccn4)C[C@H]23)cc1	.	.	.	.	-0.3	.
CCOC(=O)c1c(NC(=O)c2c(N)n(CCCOC)c3nc4ccccc4nc23)sc2c1CCCC2	-11.8	-4.6	-2.1	27.5	0.2	23.9*
CCCCOCCCn1c(N)c(C(=O)OCCOC)c2nc3ccccc3nc21	8.1	-8.8	-30.8	6.4	.	-0.9
CC=Cc1ccc2n(c1=O)C[C@@H]1[C@@H](CO)[C@H](C(=O)N(C)C)[C@H]2N1C (mixture of isomers)	.	.	.	.	0.0	.
SMILES	ZTA counter	EBNA-1 inhibitor	FID counter	NS3 helicase inh	FGF22 binding	NR3A LBD binder
CCOCCCn1c(N)c(C(=O)Nc2sc3c(c2C(=O)OC)CCCC3)c2nc3ccccc3nc21	-11.0	9.5	-12.6	22.2	.	17.2*
Cc1cc(C)cc(N2C(=O)NC(=O)/C(=C\c3cccn3-c3ccc(Cl)cc3)C2=O)c1	7.5	-5.7	-5.8	26.4	.	1.5
CCOC(=O)[C@]12Cc3cc(C)ccc3[C@H]1N(Cc1ccccc1)C(=O)c1ccccc12	.	.	.	.	0.0	11.5*
CCCN1[C@@H]2Cn3c(ccc(-c4cccc(C(=O)N(C)C)c4)c3=O)[C@H]1[C@@H](C(=O)OC)[C@@H]2CO	.	.	.	.	0.5	.
O=C1NC(=O)N(c2ccccc2F)C(=O)/C1=C/c1ccc(Sc2nc3ccccc3[nH]2)o1	13.3	2.0	-73.5	35.6	.	102.3*
C[C@@H]1CN([C@H](C)CO)C(=O)c2c(c3ccccc3n2C)-c2ccccc2CO[C@H]1CN(C)C(=O)Oc1ccccc1	.	.	.	.	-0.7	.
CCCCn1c(NS(=O)(=O)c2ccc(C)cc2)c(C(=O)OCC)c2nc3ccccc3nc21	12.3	3.4	-15.1	16.2	0.1	12.9*
O=C(Cc1ccccn1)N1CCCCN2[C@H](C1)[C@@H](c1ccc(Br)cc1)[C@@H]2CO	.	.	.	.	-0.4	.
CSc1ccc(C(=O)C2CCCN(Cc3cnc(SC)nc3)C2)cc1 (centres undefined)	0.1	8.7	0.0	-5.8	43.9*	-1.3
N[C@@H](Cc1c[nH]c2ccccc12)c1nnc(SCc2ccc(F)cc2)o1	.	.	-13.1	-18.9	.	12.7*
COc1cc2c(cc1OC)-c1c3c(cc4c1[C@@H](C2)N(C)CC4)OCO3	-17.8	-4.2	67.2*	5.0	-0.5	-5.2
O=c1[nH]c(=O)n(Cc2ccc(F)cc2)c(O)c1C=NCCN1CCCCC1	5.3	0.9	4.6	-4.0	.	19.9*
CCCCn1c(NC(=O)c2ccco2)c(C(=O)OCC)c2nc3ccccc3nc21	-6.8	-9.2	-13.9	23.2	.	-4.2
OC1/C(=C/c2ccc(F)cc2)N2CCC1CC2 (centres undefined)	-0.3	-1.1	-1.7	2.9	43.4*	-2.6
CCC(CC)NCc1c[nH]c2ccccc12	4.3	5.5	9.3	5.2	43.1*	-0.1
CCCCn1c(O)c(C(C)=NCc2ccc3c(c2)OCO3)c(=O)[nH]c1=O	-19.8	-5.3	-6.9	6.3	0.0	-3.8
CCCCn1c(O)c(C=NCc2ccc3c(c2)OCO3)c(=O)[nH]c1=O	-3.0	-3.4	-23.2	9.5	0.0	11.0*

Assay outcomes deposited in PubChem BioAssay by several laboratories.
